ChEMBL document CHEMBL1144374, “Design, synthesis and biological evaluation of novel, simplified analogues of laulimalide: modification of the side chain” (Bioorg Med Chem Lett, 2005)
pIC50: −log10 of the molar value.

Assays:
Assay type in all cases: cell-based
[1] = Inhibitory concentration measured in term of cytotoxicity against human A2780/AD10 cells; details: A2780 ADR
How it was run: (§1)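 Human ovarian carcinoma A2780 cells and the drug-resistant A2780/AD10 subline were exposed to compounds for three days. Growth was read by MTT cell proliferation assay. IC50 values are means ± standard error of at least four independent experiments. Compounds were scored not active when there was no activity below 50 µM.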

[2] = Inhibitory concentration of compound required for exhibiting cytotoxic effect on human A2780 cells; how it was run: as §1
[3] = Inhibitory concentration measured in term of cytotoxicity against human A2780/AD10 cells; na = not active below 50 uM; details: a2780 adr; how it was run: as §1
[4] = Inhibitory concentration of compound required for exhibiting cytotoxic effect on human A2780 cells; na = not active below 50 uM; how it was run: as §1
[5] = Inhibitory concentration of compound required for exhibiting cytotoxic effect on human A2780 cells; no. of experiment=4
How it was run: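 Human ovarian carcinoma A2780 cells exposed to drugs for three days. Growth was read by MTT (3-(4,5-dimethylthiazol-2-yl)-2,5-diphenyltetrazolium bromide) cell proliferation assay and IC50 determined. Values are means ± standard error of at least four independent experiments.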

Row | Structure (SMILES) | pIC50 [1] | pIC50 [2] | IC50 [3] | IC50 [4] | pIC50 [5]
1 | C=C1CCC[C@@H]2CC=C[C@@H](C/C=C\C(=O)O[C@H](CO)C[C@@H]3O[C@H]3[C@@H](O)C1)O2 | 4.36 | 4.40 |  |  | 
2 | C=C1CCC[C@@H]2CC=C[C@@H](C/C=C\C(=O)O[C@H]([C@@H](O)/C=C/c3csc(C)n3)C[C@@H]3O[C@H]3[C@@H](O)C1)O2 |  |  | Not Active | Not Active | 
3 | C=C1CCC[C@@H]2CC=C[C@@H](C/C=C\C(=O)O[C@H]([C@@H](O)/C=C/[C@@H]3CC(C)=CCO3)C[C@@H]3O[C@H]3[C@@H](O)C1)O2 | 7.13 | 7.30 |  |  | 
4 | C=C1CCC[C@@H]2CC=C[C@@H](C/C=C\C(=O)O[C@H]([C@@H](O)/C=C/C3CCCCC3)C/C=C/[C@@H](O)C1)O2 |  |  | Not Active | Not Active | 
5 | C=C1CCC[C@@H]2CC=C[C@@H](C/C=C\C(=O)O[C@H]([C@@H](O)/C=C/C3CCCCC3)C[C@@H]3O[C@H]3[C@@H](O)C1)O2 | 5.08 | 5.05 |  |  | 
6 | C=C1CCC[C@@H]2CC=C[C@@H](C/C=C\C(=O)O[C@H](CO)C/C=C/[C@@H](O)C1)O2 |  |  | Not Active | Not Active | 
7 | C=C1CCC[C@@H]2CC=C[C@@H](C/C=C\C(=O)O[C@H]([C@@H](O)/C=C/[C@@H]3CC(C)=CCO3)C/C=C/[C@@H](O)C1)O2 | 5.96 | 6.37 |  |  | 
8 | C=C1CCC[C@@H]2CC=C[C@@H](C/C=C\C(=O)O[C@H]([C@@H](O)/C=C/c3csc(C)n3)C/C=C/[C@@H](O)C1)O2 |  |  | Not Active | Not Active | 
9 | C=C/C=C\[C@H](C)[C@H](OC(N)=O)[C@@H](C)[C@H](O)[C@@H](C)C/C(C)=C\[C@H](C)[C@@H](O)[C@@H](C)/C=C\[C@@H](O)C[C@@H]1OC(=O)[C@H](C)[C@@H](O)[C@H]1C [DISERMOLIDE] | 7.00 |  |  |  | 8.00
10 | C=C1C[C@H](C)C[C@@H]2CC=C[C@@H](C/C=C\C(=O)O[C@H]([C@@H](O)/C=C/[C@@H]3CC(C)=CCO3)C[C@@H]3O[C@H]3[C@@H](O)C1)O2 [FIJIANOLIDE B] | 8.12 | 8.47 |  |  | 
11 | CC(=O)O[C@H]1C(=O)[C@@]2(C)[C@H]([C@H](OC(=O)c3ccccc3)[C@]3(O)C[C@H](OC(=O)[C@H](O)[C@@H](NC(=O)c4ccccc4)c4ccccc4)C(C)=C1C3(C)C)[C@]1(OC(C)=O)CO[C@@H]1C[C@@H]2O [PACLITAXEL] | 5.82 |  |  |  | 8.96
